Holding throughout (conditions): read-out: Ki app
The target of one experiment is T1, Carboxypeptidase A1 (Homo sapiens, UniProt P15085).
T1 sequence (P15085 whole entry): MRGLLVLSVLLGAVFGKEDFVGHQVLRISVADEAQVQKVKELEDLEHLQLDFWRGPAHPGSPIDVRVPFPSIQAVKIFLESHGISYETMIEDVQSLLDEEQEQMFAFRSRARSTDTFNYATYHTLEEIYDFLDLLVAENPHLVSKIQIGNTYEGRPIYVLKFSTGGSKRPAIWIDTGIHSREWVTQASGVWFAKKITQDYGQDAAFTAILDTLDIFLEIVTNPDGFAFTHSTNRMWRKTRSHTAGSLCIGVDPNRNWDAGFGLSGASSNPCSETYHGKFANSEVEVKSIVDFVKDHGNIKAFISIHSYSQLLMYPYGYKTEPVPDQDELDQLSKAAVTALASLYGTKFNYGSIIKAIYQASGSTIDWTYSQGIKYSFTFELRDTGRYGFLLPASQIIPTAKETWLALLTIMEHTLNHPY
Put plainly: Inhibition of human recombinant carboxy peptidase A1 by fluorescence assay.

Experiment [1] concerns the target Angiotensin-converting enzyme 2 (Homo sapiens, UniProt Q9BYF1). Put plainly: Inhibition of human recombinant ACE2 by fluorescence assay. In a few lines: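 Fluorescence assay with 0.4 nM recombinant human ACE2 and 30 μM MCA-Tyr-Val-Ala-Asp-Ala-Pro-Lys(DNP)-OH substrate. Pre-incubation with inhibitor preceded substrate addition. Apparent Ki was reported, with average %CV 45%. Thiols were diluted from 10 mM stocks in 50% aqueous acetonitrile just before assay.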

The next experiment has as its target Neprilysin (Homo sapiens, UniProt P08473). Put plainly: Inhibition of human recombinant NEP by fluorescence assay. The method, boiled down:
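Recombinant human NEP at 0.15 nM was assayed with 2 μM FAM-[…]TAMRA)-NH2 substrate. Inhibitor was pre-incubated, then substrate added. Fluorescence gave Ki App, with average %CV 43%.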

The target in experiment [2] is Angiotensin-converting enzyme (Homo sapiens, UniProt P12821). Put plainly: Inhibition of human recombinant ACE by fluorescence assay. In a few lines:
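Recombinant human ACE at 0.5 nM was incubated with 10 μM MCA-Ala-Ser-Asp-Lys-Dap(DNP)-OH substrate. Buffer was 1 μM Zn(OAc)2, 100 μM TCEP reducing agent, 50 mM Hepes, 300 μM CHAPS and 300 mM NaCl, pH 7.5. Inhibitor was pre-incubated before substrate was added. Fluorescence read-out gave apparent Ki.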

The record followed here is ChEMBL document CHEMBL1142293, “Thiol-based angiotensin-converting enzyme 2 inhibitors: P1 modifications for the exploration of the S1 subsite” (Bioorg Med Chem Lett, 2008).

Sequence of Neprilysin (P08473 whole entry): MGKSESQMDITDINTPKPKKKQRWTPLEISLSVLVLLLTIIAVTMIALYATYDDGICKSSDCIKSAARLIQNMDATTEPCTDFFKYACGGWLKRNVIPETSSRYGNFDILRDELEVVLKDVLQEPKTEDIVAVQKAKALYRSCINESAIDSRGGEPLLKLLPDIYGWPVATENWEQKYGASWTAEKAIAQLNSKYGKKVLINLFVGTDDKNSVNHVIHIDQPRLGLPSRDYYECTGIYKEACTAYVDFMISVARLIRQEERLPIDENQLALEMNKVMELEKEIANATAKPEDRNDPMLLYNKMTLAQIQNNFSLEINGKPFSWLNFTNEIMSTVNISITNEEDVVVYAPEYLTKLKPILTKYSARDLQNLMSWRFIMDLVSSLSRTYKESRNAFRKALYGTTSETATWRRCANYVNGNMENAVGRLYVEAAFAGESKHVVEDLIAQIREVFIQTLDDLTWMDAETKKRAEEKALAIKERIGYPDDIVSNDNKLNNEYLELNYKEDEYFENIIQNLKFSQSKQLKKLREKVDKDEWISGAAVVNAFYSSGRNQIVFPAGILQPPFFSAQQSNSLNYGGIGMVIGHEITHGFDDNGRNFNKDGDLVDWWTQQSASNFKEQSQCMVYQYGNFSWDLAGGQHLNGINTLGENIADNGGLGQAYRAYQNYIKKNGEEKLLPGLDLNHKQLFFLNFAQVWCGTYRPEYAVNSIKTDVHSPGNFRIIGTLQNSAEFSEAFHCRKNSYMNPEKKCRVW
Sequence of Angiotensin-converting enzyme (P12821 whole entry): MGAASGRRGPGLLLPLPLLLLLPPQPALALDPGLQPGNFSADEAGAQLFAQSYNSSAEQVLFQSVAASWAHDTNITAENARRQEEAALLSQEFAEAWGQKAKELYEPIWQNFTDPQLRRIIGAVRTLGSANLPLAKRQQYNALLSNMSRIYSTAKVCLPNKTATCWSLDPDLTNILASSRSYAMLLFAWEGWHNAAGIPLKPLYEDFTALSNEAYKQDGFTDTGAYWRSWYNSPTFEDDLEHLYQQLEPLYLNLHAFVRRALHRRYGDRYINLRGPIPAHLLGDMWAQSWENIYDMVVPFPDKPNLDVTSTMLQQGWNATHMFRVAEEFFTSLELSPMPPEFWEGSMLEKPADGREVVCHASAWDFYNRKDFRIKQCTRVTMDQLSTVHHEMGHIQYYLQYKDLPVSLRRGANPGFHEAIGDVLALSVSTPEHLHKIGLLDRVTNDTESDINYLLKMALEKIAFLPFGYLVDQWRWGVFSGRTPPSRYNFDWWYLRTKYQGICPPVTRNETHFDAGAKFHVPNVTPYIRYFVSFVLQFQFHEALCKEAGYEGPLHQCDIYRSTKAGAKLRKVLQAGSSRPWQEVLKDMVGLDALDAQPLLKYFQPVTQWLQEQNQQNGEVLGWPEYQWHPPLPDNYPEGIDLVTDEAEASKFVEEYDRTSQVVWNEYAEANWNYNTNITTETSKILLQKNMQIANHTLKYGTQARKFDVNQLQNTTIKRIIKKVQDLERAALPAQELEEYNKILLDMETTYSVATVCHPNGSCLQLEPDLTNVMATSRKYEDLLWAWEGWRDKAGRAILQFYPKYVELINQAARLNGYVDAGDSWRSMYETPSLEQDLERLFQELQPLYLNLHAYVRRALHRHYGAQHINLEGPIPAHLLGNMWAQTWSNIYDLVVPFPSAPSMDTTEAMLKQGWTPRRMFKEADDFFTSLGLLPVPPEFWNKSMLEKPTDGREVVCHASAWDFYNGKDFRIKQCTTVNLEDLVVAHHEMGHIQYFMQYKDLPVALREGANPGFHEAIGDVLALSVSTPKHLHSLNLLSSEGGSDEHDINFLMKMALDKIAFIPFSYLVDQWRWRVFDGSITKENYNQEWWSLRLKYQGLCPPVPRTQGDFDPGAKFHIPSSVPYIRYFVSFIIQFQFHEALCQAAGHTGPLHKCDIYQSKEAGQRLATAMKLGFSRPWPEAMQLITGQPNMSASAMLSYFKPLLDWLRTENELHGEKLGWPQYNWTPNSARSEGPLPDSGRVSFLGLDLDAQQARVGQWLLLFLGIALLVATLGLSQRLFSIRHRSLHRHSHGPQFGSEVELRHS
Sequence of Angiotensin-converting enzyme 2 (Q9BYF1 whole entry): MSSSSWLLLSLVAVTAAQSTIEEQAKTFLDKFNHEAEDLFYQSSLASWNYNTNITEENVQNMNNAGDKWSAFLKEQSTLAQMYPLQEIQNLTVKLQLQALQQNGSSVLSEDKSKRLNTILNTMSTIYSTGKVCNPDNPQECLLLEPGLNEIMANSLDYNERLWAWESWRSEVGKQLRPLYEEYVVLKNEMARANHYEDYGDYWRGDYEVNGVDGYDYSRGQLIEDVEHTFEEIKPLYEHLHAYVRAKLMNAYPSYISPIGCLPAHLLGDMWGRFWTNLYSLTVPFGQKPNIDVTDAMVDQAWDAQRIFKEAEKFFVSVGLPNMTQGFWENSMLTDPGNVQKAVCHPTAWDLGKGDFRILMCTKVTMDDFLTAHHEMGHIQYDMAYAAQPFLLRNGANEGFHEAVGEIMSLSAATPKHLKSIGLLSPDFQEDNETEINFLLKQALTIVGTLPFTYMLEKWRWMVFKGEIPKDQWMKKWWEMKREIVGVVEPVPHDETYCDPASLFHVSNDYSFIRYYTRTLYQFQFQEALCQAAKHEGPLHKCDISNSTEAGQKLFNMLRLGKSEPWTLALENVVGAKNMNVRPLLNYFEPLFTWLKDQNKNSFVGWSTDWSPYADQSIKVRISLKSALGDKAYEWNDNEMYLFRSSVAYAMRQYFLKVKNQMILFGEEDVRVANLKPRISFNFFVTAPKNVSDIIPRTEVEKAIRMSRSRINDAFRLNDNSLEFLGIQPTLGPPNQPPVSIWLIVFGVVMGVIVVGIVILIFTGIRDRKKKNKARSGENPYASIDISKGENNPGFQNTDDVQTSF

As for `O=C(N[C@@H](Cc1ccc(-c2ccccc2)cc1)C(=O)O)[C@H](S)Cc1ccccc1`, the Ki was found to be 310 nM at Carboxypeptidase A1, 1400 nM in experiment [1], 1.3 nM on Neprilysin and 520 nM in experiment [2].

On to `CC[C@@H](C)[C@H](S)C(=O)N[C@@H](Cc1ccc(-c2ccccc2)cc1)C(=O)O`, for which the Ki at Carboxypeptidase A1 is 11000 nM; in experiment [1], 1.5 nM; at Neprilysin it was 27 nM; in experiment [2], 490 nM.

Consider `O=C(O)[C@H](Cc1ccc(-c2ccccc2)cc1)NC(=O)[C@@H](S)C1CCCCC1`, for which the Ki at Carboxypeptidase A1 turned out to be 12000 nM; in experiment [1] it was 65 nM; at Neprilysin, 1300 nM; in experiment [2] it was 13000 nM.

Turning to `O=C(O)[C@H](Cc1ccc(-c2ccccc2)cc1)NC(=O)[C@@H](S)C1CCC1`, the Ki was 12000 nM on Carboxypeptidase A1, 2.4 nM in experiment [1], 5.4 nM at Neprilysin and 620 nM in experiment [2].

Take `CCCC[C@H](S)C(=O)N[C@@H](Cc1ccc(-c2ccccc2)cc1)C(=O)O`: the Ki at Carboxypeptidase A1 was 8900 nM; in experiment [1], 1.8 nM; at Neprilysin, 1.2 nM; in experiment [2], 9.3 nM.

In the case of `CC[C@H](S)C(=O)N[C@@H](Cc1ccc(-c2ccccc2)cc1)C(=O)O`, the Ki at Carboxypeptidase A1 was 9300 nM; in experiment [1], 1.4 nM; on Neprilysin, 0.8 nM; in experiment [2], 8.6 nM.

As to `C[C@H](S)C(=O)N[C@@H](Cc1ccc(-c2ccccc2)cc1)C(=O)O`, the Ki is 14000 nM at Carboxypeptidase A1, 6.9 nM in experiment [1], 23 nM at Neprilysin and 21 nM in experiment [2].

On to `O=C(CS)N[C@@H](Cc1ccc(-c2ccccc2)cc1)C(=O)O`, for which the Ki on Carboxypeptidase A1 was 1700 nM; in experiment [1] it was 320 nM; at Neprilysin, 13 nM; in experiment [2], 16 nM.

`CC[C@H](C)[C@H](S)C(=O)N[C@@H](Cc1ccc(-c2ccccc2)cc1)C(=O)O`: the Ki at Carboxypeptidase A1 was 15000 nM; in experiment [1], 1.6 nM; at Neprilysin, 2.4 nM; in experiment [2], 200 nM.

Take `CC(C)[C@H](S)C(=O)N[C@@H](Cc1ccc(-c2ccccc2)cc1)C(=O)O`: the Ki amounted to 17000 nM on Carboxypeptidase A1, 1.5 nM in experiment [1], 13 nM at Neprilysin and 200 nM in experiment [2].

As for `CC(C)(C)C[C@H](S)C(=O)N[C@@H](Cc1ccc(-c2ccccc2)cc1)C(=O)O`, the Ki on Carboxypeptidase A1 came out at 22000 nM; in experiment [1], 7.1 nM; at Neprilysin, 2.6 nM; in experiment [2], 2700 nM.

Take `O=C(O)[C@H](Cc1ccc(-c2ccccc2)cc1)NC(=O)[C@@H](S)CC1CCCCC1`: the Ki worked out at 17000 nM at Carboxypeptidase A1, 420 nM in experiment [1], 130 nM on Neprilysin and 840 nM in experiment [2].

On to `CC(C)C[C@H](S)C(=O)N[C@@H](Cc1ccc(-c2ccccc2)cc1)C(=O)O`, for which the Ki turned out to be 11000 nM at Carboxypeptidase A1, 1.4 nM in experiment [1], 0.28 nM at Neprilysin and 3.2 nM in experiment [2].

For the compound `O=C(O)[C@H](Cc1ccc(-c2ccccc2)cc1)NC(=O)[C@@H](S)Cc1ccc2ccccc2c1`, the Ki on Carboxypeptidase A1 amounted to 32000 nM; in experiment [1] it was 550 nM; at Neprilysin it was 140 nM; in experiment [2], 210 nM.

On to `O=C(O)[C@H](Cc1ccc(-c2ccccc2)cc1)NC(=O)[C@@H](S)Cc1ccccc1`, for which the Ki on Carboxypeptidase A1 was determined as 1200 nM; in experiment [1] it was 86 nM; on Neprilysin it was 1.1 nM; in experiment [2], 30 nM.

For `O=C(O)[C@H](Cc1ccc(-c2ccccc2)cc1)NC(=O)[C@@H](S)CCc1ccccc1`, the Ki worked out at 5000 nM on Carboxypeptidase A1, 860 nM in experiment [1], 2.6 nM on Neprilysin and 93 nM in experiment [2].

For `CC(C)(S)C(=O)N[C@@H](Cc1ccc(-c2ccccc2)cc1)C(=O)O`, the Ki worked out at 2300 nM in experiment [1], 730 nM at Neprilysin and 3400 nM in experiment [2].

In the case of `O=C(O)[C@H](Cc1ccc(-c2ccccc2)cc1)NC(=O)[C@@H](S)C1CCCC1`, the Ki on Carboxypeptidase A1 was found to be 12000 nM; in experiment [1] it was 1.8 nM; on Neprilysin it was 38 nM; in experiment [2], 700 nM.

Regarding `O=C(O)[C@H](Cc1ccc(-c2ccccc2)cc1)NC(=O)[C@@H](S)c1ccccc1`, the Ki was 84 nM in experiment [1], 410 nM at Neprilysin and greater than 10000 nM in experiment [2].
